INS promoter act: activators of insulin promoter-driven GFP, primary screen, imaging, TRM-6 cells, eGFP reporter, cell count | hit rate 0.81% among 130,000 | plate-scaled: unstimulated 0, stimulated control 100 | AID 1296, 2008 | activation, % at 2 µM;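 active = activation at 2 µM above a set limit, confirmed on inspection of the cell images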;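 note: share of cells whose green reporter signal exceeds an intensity cutoff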
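Test system: human fetal islet-derived TRM-6 cells with tamoxifen-inducible insulin promoter–eGFP reporter. Compound dosing: 2 µM final, single concentration. Incubation: tamoxifen pre-incubation 15 h overnight, then compound exposure 48 h at 37 °C. Signal: fixed-cell fluorescence microscopy, eGFP plus Hoechst.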
A number is an active result; i = inactive. Shown is part of a subset that was picked to be rich in hits.

SMILES | INS promoter act
COc1ccc(N=Cc2sc(O)c3ccccc23)cc1 | i
O=C(CCCNC(=O)/C(=C\c1ccccc1F)NC(=O)c1ccccc1)OCc1ccccc1 | 257
CCCCn1nnnc1SCC(=O)NCc1ccccc1 | i
CCC(=O)N1CCN=C1SCc1ccc(Cl)cc1 | 493.1
COC(=O)CCCC(=O)NC(C)c1cnn(-c2ccccc2C)c1C (centres undefined) | i
Cc1cc(C(F)F)n2ncc(C(=O)N3CCCCC3)c2n1 | i
CCn1ncc(Cl)c1C(=O)NC(=S)Nc1c(C)cc(C)cc1[N+](=O)[O-] | 293
Cc1ccc(C)c(N2CCN(C(=O)Cn3c(=O)[nH]c4ccsc4c3=O)CC2)c1 | i
Cc1cc(Cl)ccc1OCc1nc(-c2ccc(O)cc2)n[nH]1 | i
Cc1ncoc1C(=O)Nc1nccs1 | i
COc1ccc(C2C(C(=O)NCCN(C)C)c3ccccc3C(=O)N2C)cc1OC (centres undefined) | i
CCN(Cc1ccccc1)C(=O)C1CCN(CC2CC=CCC2)CC1 (centres undefined) | i
CCN(CC)S(=O)(=O)c1ccc2c3c(cccc13)C(=O)N2 | i
C=CCn1c(SCC(=O)NC2CCCCC2)nnc1-c1ccc(OC)cc1 | i
COc1cc([N+](=O)[O-])ccc1NC(=O)CSc1nc2ccccc2n1-c1ccccc1 | i
NC(=O)C1(N2CCCCC2)CCN(C(=O)c2cccn3c(=O)c4cc(Cl)ccc4nc23)CC1 | 150
CC(c1ccccc1)N1C(=O)c2ccc(C(=O)NCc3ccco3)cc2C1=O (centres undefined) | 440
Cc1ccc(C(=O)N2CCN(C(=O)CN3CCOCC3)C2)cc1 | i
CC(C)(C)OC(=O)NNC(=O)C12CC3CC(CC(C3)C1)C2 | i
CC1CCN(Cc2c(O)ccc3c2O/C(=C\c2ccco2)C3=O)CC1 | 485.7
CC1=NN(c2ccccc2)C(=O)/C1=C\N1CC(C)OC(C)C1 (centres undefined) | i
CCOC(=O)C1CCCN(C(=O)c2cccs2)C1 (centres undefined) | i
CN(C)CCCNS(=O)(=O)c1ccc(Cl)s1 | i
O=C(NN=C(Cc1ccccc1)Cc1ccccc1)C1CC1 | i
Cc1c(Cl)c([N+](=O)[O-])nn1Cc1ccc(C(=O)Nc2ccc(Cl)cn2)o1 | i
SMILES | INS promoter act
Cc1ccc(-c2ccc(C(=O)O)c(C)n2)cc1 | 385.7
Cc1ccc(NC(=O)c2ccco2)c(NC(=O)Cc2cccs2)c1 | i
O=C(OCn1ncc(Cl)c(Cl)c1=O)c1ccc(F)cc1 | 243
COc1ccc(CNC(=O)C(c2ccncc2)N(C(=O)Cc2cccs2)c2ccc(C)cc2)cc1 (centres undefined) | i
Clc1ccccc1CSc1ncccn1 | i
O=[N+]([O-])c1ccc(N/N=C2\CC3CC=CC23)cc1 (centres undefined) | i
Cn1nnnc1SCC(=O)NCc1ccccc1 | i
Cc1nc([N+](=O)[O-])c(C(=O)OCc2cccc(Br)c2)n1C | i
CCCC(C(=O)NC1CCCCC1)N(Cc1ccco1)C(=O)CNS(=O)(=O)c1ccccc1 (centres undefined) | 77
CCOC(=O)N1CCN=C1SCc1ccc(C(F)(F)F)cc1 | i
Cc1cccc(-n2ncc3c(N4CCOCC4)ncnc32)c1 | i
COc1ccc(NS(=O)(=O)c2cccc(-c3nnc(-c4ccccc4)o3)c2)cc1 | i
C[C@H](NC(=O)c1ccccc1Cl)C(=O)NCc1cccs1 | i
COc1cc(/C=C/C(=O)N2CCN(c3n[nH]c(=O)[nH]c3=O)CC2)cc(OC)c1OC | i
CCCCN1C(=O)C(O)(CC(=O)c2ccccc2OC)c2ccccc21 (centres undefined) | i
Cc1ccc(NC(=O)CCC(=O)OCC(F)(F)C(F)F)cc1 | 80.6
CCOC(=O)Cc1csc(NC(=O)CSc2nc(N)c3c(C)c(C)sc3n2)n1 | i
O=S(=O)(Cc1ccccc1Cl)NCc1ccccc1 | i
COc1ccccc1NC(=O)CCc1nc(-c2cccs2)no1 | 83
O=C(O)C1CC=CCC1C(=O)NC1CCCCC1 (centres undefined) | i
CC(=O)N1C(=S)NC(=O)/C1=C1/C(=O)N(CC(=O)Nc2cccc(C)c2)c2ccccc21 | 108
O=C(NC1CCCc2ccccc21)C1CCN(S(=O)(=O)c2ccccc2F)CC1 (centres undefined) | i
COC(=O)C(Cc1cnc(Cl)s1)(C(=O)OC)c1ccc([N+](=O)[O-])cc1 | 536
N#Cc1c(NC(=O)CSc2ncnc3sccc23)oc(-c2ccco2)c1-c1ccco1 | i
Cc1nc(NCCc2ccccc2)c2oc3ccccc3c2n1 | i
SMILES | INS promoter act
Cn1c(SCC(=O)Nc2ccccc2F)nnc1-c1ccc(S(=O)(=O)N2CCOCC2)cc1 | i
Cc1onc(-c2ccccc2)c1C(=O)N1CCN(C(=O)c2ccco2)CC1 | i
O=C(NN1C(=O)c2ccccc2NC1c1ccccn1)c1ccc([N+](=O)[O-])cc1 (centres undefined) | i
CC(O)C(C(=O)OCc1ccc([N+](=O)[O-])cc1)N1C(=O)c2ccccc2C1=O (centres undefined) | i
CC1(C(=O)NC(=S)N(CCC#N)Cc2cccnc2)CC1(Cl)Cl (centres undefined) | i
CC(C)CC(=O)CN1C(=O)C2(OCCO2)c2ccccc21 | i
CCC(Sc1nncn1C)C(=O)Nc1ccccc1OC (centres undefined) | i
O=C(O)c1ccccc1C(=O)c1ccc(Br)s1 | i
COc1ccc(N2CCN(C(=O)CSc3ncnc4c3cnn4-c3ccccc3C)CC2)cc1 | i
O=C(O)C1CCCN(C(=O)NCc2ccccc2)C1 (centres undefined) | i
Cc1cccc(OCc2nnc(NC(=O)c3cccs3)s2)c1 | i
Cc1cc(C)cc(N(CC(=O)N2CCOCC2)S(=O)(=O)c2ccccc2)c1 | i
CCOC(=O)c1c(NC(=O)Cc2cccs2)sc(C(=O)NC2CCCC2)c1C | i
COC(=O)C(C(=O)NCC1CCCO1)C1CCCCCC1 (centres undefined) | i
O=C(O)CCCNC(=O)c1cccc(C(=O)NCCCC(=O)O)n1 | i
O=C(C1CCCO1)N1CCN(C(=S)Nc2ccc(F)cc2)CC1 (centres undefined) | i
CN(C)c1ccc(NC(=O)CC2NCCNC2=O)cc1 (centres undefined) | 488
O=C(CN1CCOCC1)N1CCN(S(=O)(=O)c2ccccc2)C1c1ccccc1 (centres undefined) | i
CCN(CC)c1ccc(/C=C(/C#N)C(=O)NCc2ccccc2)o1 | i
O=C(Nc1cccc(-c2nc3cccnc3s2)c1)c1ccco1 | 481
COC(=O)c1cn(NC(=O)c2cccc(F)c2)c(=O)c2ccccc12 | i
CCCC12CN3CC(C)(CN(C1)C3c1ccco1)C2=O (centres undefined) | i
COC(=O)C1CC(c2ccc(Cl)cc2)=NO1 (centres undefined) | i
O=C(NC12CC3CC(CC(C3)C1)C2)c1ccc(-c2ccccc2Cl)o1 | 219
Cc1cc(NCCO)c2ccccc2n1 | i
CNC(=O)/C(C#N)=C\c1ccc(CNS(=O)(=O)c2ccccc2)o1 | i
